Screening data: PubChem BioAssay, The Scripps Research Institute Molecular Screening Center
GSTO1 counter: counter-screen for RBBP9 inhibitors: inhibitors of human GSTO1 | recombinant GSTO1, activity-based probe fluorescence polarization | inhibition, % at 5.96 µM | 300,000 compounds, 1.1% hits;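 active = inhibition above the campaign mean inhibition plus 3 SD, cut at about 35% in these data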
PAD4 FP inh: PAD4 (human) enzyme inhibition; Q9UM07; recombinant PAD4, RCA probe fluorescence polarization; inhibition, % at 6.36 µM; 330,000 compounds, 0.41% hits; AID 485272;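 active = percent inhibition above a cutoff equal to the mean of all tested compounds plus 3 SD, cut at about 15% in these data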
Target sequence (Q9UM07 whole entry, looked up): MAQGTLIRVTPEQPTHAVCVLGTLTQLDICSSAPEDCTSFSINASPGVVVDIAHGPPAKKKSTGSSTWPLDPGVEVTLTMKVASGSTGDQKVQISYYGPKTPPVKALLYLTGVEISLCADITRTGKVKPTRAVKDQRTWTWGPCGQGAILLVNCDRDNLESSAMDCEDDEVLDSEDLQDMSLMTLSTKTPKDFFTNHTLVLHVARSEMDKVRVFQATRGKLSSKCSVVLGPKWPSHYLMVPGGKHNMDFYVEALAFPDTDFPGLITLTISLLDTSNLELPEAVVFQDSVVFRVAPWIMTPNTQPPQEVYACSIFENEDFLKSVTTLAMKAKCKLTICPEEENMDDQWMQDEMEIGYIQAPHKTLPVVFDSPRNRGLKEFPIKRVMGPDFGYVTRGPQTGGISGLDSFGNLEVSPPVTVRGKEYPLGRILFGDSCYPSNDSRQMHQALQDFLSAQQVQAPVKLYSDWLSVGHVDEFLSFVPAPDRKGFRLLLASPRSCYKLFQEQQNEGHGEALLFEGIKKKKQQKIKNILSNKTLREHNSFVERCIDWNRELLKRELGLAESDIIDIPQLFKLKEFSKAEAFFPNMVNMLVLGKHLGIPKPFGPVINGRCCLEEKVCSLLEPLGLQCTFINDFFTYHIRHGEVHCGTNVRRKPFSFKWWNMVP
TDP2 inh: blocks human TDP2 phosphodiesterase activity; O95551; recombinant TDP2, T5PNP hydrolysis, p-nitrophenol absorbance 415 nm; inhibition, % at 12.8 µM; 370,000 compounds, 0.34% hits; AID 720702;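 active = inhibition above the mean of all tested compounds plus 3 SD, set per campaign, cut at about 25% in these data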
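Assay system: Recombinant human TDP2 | Quantity: 120 nM TDP2 per well | Incubation: 2 h at 37 °C | Signal: Epi absorbance | Evaluation: Percent inhibition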
CTSL1 counter: cathepsin L1 inhibition, PFM18AAP counter-screen | recombinant F. hepatica cathepsin L1, Z-Leu-Arg-MCA fluorescence | inhibition, % at 5.96 µM | 300,000 compounds, 0.49% hits | AID 1906;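 active = inhibition above the mean of all tested compounds plus 3 SD, set per screening campaign, cut at about 17% in these data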
GSTO1 inh conf: confirmation of human GSTO1 inhibitors. recombinant GSTO1, probe fluorescence polarization. AID 2176. 2,400 compounds, 54% hits. shares compounds with GSTO1 counter. inhibition, % at 5.96 µM;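 active = inhibition above the primary screen's cutoff, its mean inhibition plus 3 SD, cut at about 35% in these data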;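 note: loss of polarization as inhibitors block binding of rhodamine sulfonate ester activity probe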
GSTO1 ABPP inh: inhibitors of recombinant human GSTO1; shares compounds with GSTO1 counter; gel ABPP SE-Rh probe fluorescence; inhibition, % at 1 µM; 130 compounds, 30% hits; AID 463110;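 active = inhibition of the enzyme GSTO1 above about 75%, limit read from the data; inactive = inhibition below that limit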
Each line names hits and unclear results; the compound was inactive in the other large screens (follow-up assays come after a bar, where shown). This is a sample that favours compounds with a hit; in the whole collection about 1.4% have one here.

O=[N+]([O-])c1ccc2[nH]c(O)c(N=NC(=S)NCC3CCCO3)c2c1 (stereo unspecified)	GSTO1 counter 40 | GSTO1 inh conf 45
CC1(OC(=O)C2CCCC2)C(=O)C=C2C=C3CCCCN3C=C2C1=O (stereo unspecified)	GSTO1 counter 51 (no result: TDP2 inh) | GSTO1 inh conf inactive
Cc1cc(C)cc(NC(=O)CCc2c(C)nn(-c3ccc(N4CCCCC4)nn3)c2C)c1	GSTO1 counter 67.0 | GSTO1 inh conf inactive
COC(=O)[C@H](CC(C)C)N1Cc2nnn(CC3CCCCC3)c2-c2cc(F)ccc2S1(=O)=O	none (no result: GSTO1 counter, PAD4 FP inh, CTSL1 counter)
COc1ccc(C(C(=O)NC2CCCCC2)N(C(=O)CCl)c2ccc(Cl)cc2)cc1 (stereo unspecified)	GSTO1 counter 97 (no result: TDP2 inh) | GSTO1 inh conf 89 | GSTO1 ABPP inh 91
CCCCOP(=O)(OCCCC)C1(NS(=O)(=O)c2ccccc2)C=CC(=O)c2ccccc21 (stereo unspecified)	GSTO1 counter 50.2 | GSTO1 inh conf inactive
Cc1ccc(NCN2C(=O)c3ccccc3C2=O)cc1Cl	none (no result: GSTO1 counter, PAD4 FP inh, CTSL1 counter)
COc1ccc(S[C@]2(C(=O)N3CCN(C(C)=O)CC3)CC(=O)N(S(=O)(=O)c3ccc(F)cc3)[C@@H]2c2ccc(OC)cc2)cc1	none (no result: GSTO1 counter, PAD4 FP inh, CTSL1 counter)
CC1=NN(c2ccccc2)C(=O)/C1=C/c1cc2cc(C)ccc2nc1N1CCCCC1	GSTO1 counter 68, PAD4 FP inh 21 (no result: TDP2 inh) | GSTO1 inh conf inactive
Oc1ccc(/C=N/N=C(c2ccccc2)c2ccccc2)c(O)c1O	GSTO1 counter 53.9 | GSTO1 inh conf inactive
Cc1ccc(C2Nc3cccc4cccc(c34)N2)s1	GSTO1 counter 44.0 | GSTO1 inh conf inactive
Nc1nnc(CC(=O)N/N=C/c2cc([N+](=O)[O-])cc(Br)c2O)s1	GSTO1 counter 41 | GSTO1 inh conf 71
Oc1ccc(/C=N/N2CCCCC2)cc1O	GSTO1 counter 40.1 | GSTO1 inh conf inactive
CCC(C)[C@H](NC(=O)N1CC(=O)Nc2ccccc21)C(=O)N[C@@H](Cc1c[nH]c2ccccc12)C(=O)O (stereo partly specified)	none
Cc1c(C(=O)c2no[n+]([O-])c2C(=O)c2cnn(C)c2C)cnn1C	GSTO1 counter 39.7 | GSTO1 inh conf inactive
COc1ccc(CN2CCC(CNC(=O)Nc3ccc(Cl)cc3)CC2)cc1	none (no result: GSTO1 counter, PAD4 FP inh, CTSL1 counter)
CCOC(=O)c1ccc2c(c1)C1C=CCC1C(C(=O)O)N2 (stereo unspecified)	GSTO1 counter 51.9 (no result: TDP2 inh) | GSTO1 inh conf 38.8
COC(=O)c1ccc(C(C(=O)NC2CCCCC2)N(Cc2ccc(F)cc2)C(=O)Cc2cccs2)cc1 (stereo unspecified)	none
O=C(NCc1cccc2ccccc12)C1CCCN(c2nc3ccccc3o2)C1 (stereo unspecified)	none (no result: GSTO1 counter, PAD4 FP inh, CTSL1 counter)
CCc1ccc(-c2cn3c(n2)SCC3)cc1	none
CCOC1=C2[C@@H](CN(S(=O)(=O)c3ccc(C)cc3)[C@H]2c2ccccc2Cl)[C@H]2C(=O)N(C)C(=O)[C@H]2C1	none (no result: GSTO1 counter, PAD4 FP inh, CTSL1 counter)
CCOC(=O)C1CCN(C(=O)Nc2ccc3nc(-c4ccco4)c(-c4ccco4)nc3c2)CC1	GSTO1 counter 79.8 (no result: TDP2 inh) | GSTO1 inh conf inactive
CCOc1ccccc1NC(=O)NNC(=O)CCn1nc(C)c([N+](=O)[O-])c1C	none (no result: GSTO1 counter, PAD4 FP inh, CTSL1 counter)
CCc1nnc(-n2nc(C)cc2-c2ccccc2)n1N	none
CCC(C)N1CC(C(=O)O)CC1=O (stereo unspecified)	none
[O-][n+]1onc2c1CCC(=N/O)/C2=N\Nc1ccccc1	GSTO1 counter 40 (no result: TDP2 inh) | GSTO1 inh conf inactive
CCc1nc2c(OCc3cc(Cl)cc(Cl)c3)cccn2c1N(C)C(=O)c1ccc(C)cc1	none (no result: GSTO1 counter, PAD4 FP inh, CTSL1 counter)
CN(C)S(=O)(=O)c1cccc(C(=O)OCC(=O)Nc2ccccc2OC(F)F)c1	none
C#CCOCCOCCOCCNc1nc(N2CCN(C(=O)[C@H](CCCCN)n3cc([C@@H](N)C(C)CC)nn3)CC2)nc(N2CCN(C(=O)[C@H](CCCCN)n3cc([C@@H](N)C(C)CC)nn3)CC2)n1 (stereo partly specified)	none (no result: GSTO1 counter, PAD4 FP inh, CTSL1 counter)
CCOC(=O)CC[C@@]1(C(=O)OCC)C[C@@H](CC(=O)N2CCN(C(=O)c3ccco3)CC2)C(=O)N2CCCC=C21	none (no result: GSTO1 counter, PAD4 FP inh, CTSL1 counter)
CC(C)(C)c1ccc(C(=O)Nc2cc(Cl)c(Cl)cc2C(=O)O)cc1	none (no result: GSTO1 counter, PAD4 FP inh, CTSL1 counter)
COCCNC(=O)C(=O)N/N=C(\C)CC(=O)Nc1ccc(Cl)cc1Cl	GSTO1 counter 71.0 | GSTO1 inh conf inactive
O=[N+]([O-])c1ccc2[nH]c(O)c(N=NC(=S)Nc3cccnc3)c2c1	GSTO1 counter 42 | GSTO1 inh conf 65
O=C(CSc1n[nH]c(=O)[nH]c1=O)Nc1ccc2c(c1)C(=O)c1ccccc1C2=O	GSTO1 counter 60.9 | GSTO1 inh conf 77.7
O=C(c1cccs1)N1CC[C@H]2[C@H](CCCN2Cc2cc(F)cc(F)c2)C1	none (no result: GSTO1 counter, PAD4 FP inh, CTSL1 counter)
COc1ccc(/C=C2\SC(=O)NC2=S)cc1OC	GSTO1 counter 61.5 | GSTO1 inh conf 72.1
COc1ccccc1CN[C@@H]1CC[C@@]23CCCN2C(=O)CCC[C@H]3C1	none (no result: GSTO1 counter, PAD4 FP inh, CTSL1 counter)
Cc1cc(Nc2ccc(F)cc2)c2ccccc2n1	none (no result: GSTO1 counter, PAD4 FP inh, CTSL1 counter)
COCCNC(=O)C(c1ccc(OC)cc1)N(C(=O)Cn1nnc2ccccc21)c1cccnc1 (stereo unspecified)	none
COc1cccc(NC(=O)C2CCCN2C(=O)Nc2cccc3c2OCO3)c1 (stereo unspecified)	none (no result: GSTO1 counter, PAD4 FP inh, CTSL1 counter)
CCOc1ccc(NCC(=O)N/N=C/C=C/c2ccccc2)cc1	none
CCN(c1ccccc1)S(=O)(=O)c1cc(NC(=O)CSc2n[nH]c(=O)[nH]c2=O)ccc1Cl	GSTO1 counter 52.4 | GSTO1 inh conf 67.4
CCOC(=O)c1c(CC(C)C)csc1NC(=O)CCl	GSTO1 counter 76 | GSTO1 inh conf 92
CC(=O)c1c(C)[nH]c(C(=O)Nc2ccccc2C)c1C	none (no result: GSTO1 counter, PAD4 FP inh, CTSL1 counter)
O=C(NCCO)C1(C(=O)C2CC2)CC(c2ccccc2C(F)(F)F)=NO1 (stereo unspecified)	none (no result: GSTO1 counter, PAD4 FP inh, CTSL1 counter)
CNCc1ccccc1Sc1cc(O)ccc1O	GSTO1 counter 89.1 | GSTO1 inh conf 55.5
CC(C)CNC(=O)OCc1cn(Cc2ccccc2C(F)(F)F)nn1	none (no result: GSTO1 counter, PAD4 FP inh, CTSL1 counter)
Oc1ccc(-c2csc(Nc3cccc4ccccc34)n2)cc1O	GSTO1 counter 62 | GSTO1 inh conf inactive
CC(C)(C)c1ccc(S(=O)(=O)/N=C2\C=C(NS(=O)(=O)c3ccccc3)C(=O)c3ccccc32)cc1	GSTO1 counter 71.4 | GSTO1 inh conf 67.0
O=C1CCC/C(=N/Nc2ccc(Cl)cc2)C1	GSTO1 counter 40 | GSTO1 inh conf inactive
Brc1ccc(CSc2nnc(SCc3ccccc3)s2)cc1	none (no result: GSTO1 counter, PAD4 FP inh, CTSL1 counter)
O=C(N=Nc1c(O)[nH]c2ccc([N+](=O)[O-])cc12)c1ccccc1Cl	GSTO1 counter 45 | GSTO1 inh conf inactive
Cc1ccc(-c2nn(-c3ccccc3)cc2CO)cc1	none
O=C(/C(=N/N=C/c1ccc(O)c(O)c1O)c1ccccc1)c1ccccc1	GSTO1 counter 50.4 | GSTO1 inh conf inactive
CC1CCCCC1NC(=O)NC(=O)COC(=O)c1nccnc1N (stereo unspecified)	none (no result: GSTO1 counter, CTSL1 counter)
c1ccc(CCCOCCC2CO2)cc1 (stereo unspecified)	GSTO1 counter 96 (no result: TDP2 inh) | GSTO1 inh conf 94 | GSTO1 ABPP inh inactive
CCCC[n+]1ccn(-c2nc3ccccc3nc2[N-]S(=O)(=O)c2ccc(Cl)cc2)c1	none
